Published values collected from several papers.
Protocols differ between the studies behind these lines.
Target: Tyrosine-protein kinase Srms (SRMS, Homo sapiens, UniProt Q9H3Y6)

With `CN(C)c1ncc(F)c(-c2cnn3ncccc23)n1` the remaining binding was 81% (binding; 1 µM).
With `FC(F)(F)Oc1cccc(-c2cnc3ccc(-c4ccncc4)nn23)c1` the remaining binding was 65% (cell-free assay; competition with immobilised ligand; 5 µM).
For `F[C@@H]1CCN(c2nccc(-c3cnn4ncccc34)n2)C1`, the remaining binding was 100% (binding; 1 µM).
The remaining binding of `O=C(Nc1cccnn1)N1CCC(=Cc2cccc(Oc3ccc(C(F)(F)F)cn3)c2)CC1` is reported as 95% (cell-free assay; competition with immobilised ligand; 1 µM).
`CC1CCCN1c1nccc(-c2cnn3ncccc23)n1` (stereo not shown) gave a remaining binding of 100% (binding; 1 µM).
With `CNC(=O)[C@@H]1CC[C@@H](n2c(-c3ccc4cnccc4c3)nc3ccc(C(=O)NCc4cccc(C(N)=O)c4)cc32)C1` the remaining binding was 97% (binding; competition with immobilised ligand; 1 µM).
`O=C(N1CCS(=O)(=O)CC1)N1C[C@H](c2ccc(OC(F)(F)F)cc2)C[C@H](c2nc(C3CC3)no2)C1` has a remaining binding of 100% (cell-free assay; competition with immobilised ligand; 1 µM).
`O=C(NCC1CCOCC1)c1n[nH]cc1NC(=O)c1c(F)cccc1F` has a remaining binding of 100% (binding; competition with immobilised ligand; 1 µM).
For `c1cnn2ncc(-c3ccnc(N4CCC45COC5)n3)c2c1`, the remaining binding was 70% (binding; 1 µM).
`C=CC(=O)N1CCC(C(=O)NCC(=O)N2CCN(c3nc(-c4cnc(N)nc4C(F)F)nc(N4CCOCC4)n3)CC2)CC1` has a remaining binding of 72% (binding; competition with immobilised ligand; 1 µM).
The remaining binding of `CC(C)(O)c1cncc(-c2nc3ccc(F)cc3n2C2CC2)c1` is reported as 100% (cell-free assay; competition with immobilised ligand; 1 µM).
For `O=C(c1ccc(Nc2ncc(Cl)c(-c3ccc(Cl)s3)n2)cc1)N1CCC(N2CCCC2)CC1`, the remaining binding was 98% (binding; competition with immobilised ligand; 1 µM).
`CSc1cccnc1N1CCN(Cc2nc3ccccc3[nH]2)CC1` gave a remaining binding of 100% (cell-free assay; competition with immobilised ligand; 1 µM).
The remaining binding of `O=C(NCCCN1CCOCC1)c1ccc(Nc2ncc(Cl)c(-c3ccc(Cl)s3)n2)cc1` is reported as 99% (binding; competition with immobilised ligand; 1 µM).
`c1cncc(-c2cccc(Nc3nccc(NC4CCCCC4)n3)c2)c1` has a remaining binding of 71% (binding; competition with immobilised ligand; 10 µM).
For `Cc1cnn2ncc(-c3ccnc(N(C)C)n3)c2c1`, the remaining binding was 100% (binding; 1 µM).
The remaining binding of `N#CC1(c2ccccn2)CCN(Cc2cc(C(=O)N3CCCC3)c(=O)n3ccccc23)CC1` is reported as 100% (cell-free assay; competition with immobilised ligand; 1 µM).
The remaining binding of `CN(CCCC(F)(F)F)c1nccc(-c2cnn3ncccc23)n1` is reported as 100% (binding; 1 µM).
`C[C@@H](c1ccc(-n2cnc3c(N)ncnc32)cc1)N1CCc2nn(C)c(Cc3ccccc3)c2C1=O` has a remaining binding of 44% (binding; competition with immobilised ligand; 0.1 µM).
For `CCOCCn1cc(C(=O)Nc2ccc(-n3nc(-c4cccnc4)cc3C(F)(F)F)cn2)ccc1=O`, the remaining binding was 79% (cell-free assay; competition with immobilised ligand; 1 µM).
The remaining binding of `Cc1cnc(Nc2ccc(C(=O)N3CCC(N4CCCC4)CC3)cc2)nc1-c1cc2ccccc2s1` is reported as 68% (binding; competition with immobilised ligand; 1 µM).
`N[C@H]1CCN(c2nccc(-c3cnn4ncccc34)n2)C1` has a remaining binding of 88% (binding; 1 µM).
